Source: ChEMBL document CHEMBL3751740, “New MKLP-2 inhibitors in the paprotrain series: Design, synthesis and biological evaluations” (Bioorg Med Chem, 2016)

Tests used:
[1] = molecular target: Centromere-associated protein E (Homo sapiens) (UniProt Q02224); test: Inhibition of porcine brain microtubule-stimulated human recombinant GST-tagged CENP-E ATPase activity at 15 uM by microplate reader in presence of Mg2+ ATP relative to control
Outline: (§1)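 Each kinesin motor domain was tested against MT-stimulated ATPase at 22 °C in triplicate, with compounds at 15 µM. Buffer was 7.5 mM PIPES-NaOH pH 7.0 with MgCl2, Taxol, ELIPA reagents and 1.25 mg/mL MTs. Reactions were started with 1 mM Mg2+ATP and read kinetically at 360 nm. Monastrol and AMP-PNP (1 mM) were the controls.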

[2] = molecular target: T1, Chromosome-associated kinesin KIF4A (Homo sapiens) (UniProt O95239); test: Inhibition of porcine brain microtubule-stimulated human recombinant GST-tagged Kif4A ATPase activity at 15 uM by microplate reader in presence of Mg2+ ATP relative to control; outline: as §1
T1 sequence (whole entry): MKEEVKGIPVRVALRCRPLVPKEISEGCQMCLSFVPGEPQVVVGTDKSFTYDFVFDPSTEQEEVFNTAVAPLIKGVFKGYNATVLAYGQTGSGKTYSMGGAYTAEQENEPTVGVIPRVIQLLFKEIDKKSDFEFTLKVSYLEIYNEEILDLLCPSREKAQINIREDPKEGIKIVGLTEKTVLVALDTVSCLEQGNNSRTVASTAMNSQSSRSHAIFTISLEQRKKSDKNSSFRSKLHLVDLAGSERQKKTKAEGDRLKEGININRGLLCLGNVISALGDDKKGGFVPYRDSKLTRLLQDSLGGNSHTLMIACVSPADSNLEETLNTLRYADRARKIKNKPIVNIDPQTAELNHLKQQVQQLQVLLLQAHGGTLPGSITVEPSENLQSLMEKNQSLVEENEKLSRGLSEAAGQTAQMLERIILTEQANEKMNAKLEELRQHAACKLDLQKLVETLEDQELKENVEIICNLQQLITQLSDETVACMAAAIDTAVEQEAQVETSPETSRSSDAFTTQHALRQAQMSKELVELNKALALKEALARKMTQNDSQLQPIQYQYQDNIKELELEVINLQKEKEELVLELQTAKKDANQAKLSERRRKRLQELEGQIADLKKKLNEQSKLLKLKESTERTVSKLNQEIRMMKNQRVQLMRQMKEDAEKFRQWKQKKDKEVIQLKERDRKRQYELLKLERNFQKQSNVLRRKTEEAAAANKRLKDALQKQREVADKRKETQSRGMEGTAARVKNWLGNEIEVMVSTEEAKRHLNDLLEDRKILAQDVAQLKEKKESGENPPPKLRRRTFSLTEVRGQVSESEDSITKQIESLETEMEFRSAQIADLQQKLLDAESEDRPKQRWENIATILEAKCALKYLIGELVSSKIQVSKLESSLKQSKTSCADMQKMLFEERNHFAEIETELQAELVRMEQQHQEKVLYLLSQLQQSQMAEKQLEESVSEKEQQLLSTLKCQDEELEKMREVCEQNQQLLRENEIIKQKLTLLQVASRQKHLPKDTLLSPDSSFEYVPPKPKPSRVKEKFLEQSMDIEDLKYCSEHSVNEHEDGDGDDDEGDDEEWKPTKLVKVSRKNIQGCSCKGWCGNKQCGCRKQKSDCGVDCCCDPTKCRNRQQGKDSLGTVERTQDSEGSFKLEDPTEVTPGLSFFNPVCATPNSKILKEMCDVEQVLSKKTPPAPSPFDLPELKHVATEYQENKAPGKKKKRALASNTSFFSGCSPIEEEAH

[3] = molecular target: T2, Kinesin-like protein KIF3C (Homo sapiens) (UniProt O14782); test: Inhibition of porcine brain microtubule-stimulated human recombinant GST-tagged KIF3C ATPase activity at 15 uM by microplate reader in presence of Mg2+ ATP relative to control; outline: as §1
T2 sequence (whole entry): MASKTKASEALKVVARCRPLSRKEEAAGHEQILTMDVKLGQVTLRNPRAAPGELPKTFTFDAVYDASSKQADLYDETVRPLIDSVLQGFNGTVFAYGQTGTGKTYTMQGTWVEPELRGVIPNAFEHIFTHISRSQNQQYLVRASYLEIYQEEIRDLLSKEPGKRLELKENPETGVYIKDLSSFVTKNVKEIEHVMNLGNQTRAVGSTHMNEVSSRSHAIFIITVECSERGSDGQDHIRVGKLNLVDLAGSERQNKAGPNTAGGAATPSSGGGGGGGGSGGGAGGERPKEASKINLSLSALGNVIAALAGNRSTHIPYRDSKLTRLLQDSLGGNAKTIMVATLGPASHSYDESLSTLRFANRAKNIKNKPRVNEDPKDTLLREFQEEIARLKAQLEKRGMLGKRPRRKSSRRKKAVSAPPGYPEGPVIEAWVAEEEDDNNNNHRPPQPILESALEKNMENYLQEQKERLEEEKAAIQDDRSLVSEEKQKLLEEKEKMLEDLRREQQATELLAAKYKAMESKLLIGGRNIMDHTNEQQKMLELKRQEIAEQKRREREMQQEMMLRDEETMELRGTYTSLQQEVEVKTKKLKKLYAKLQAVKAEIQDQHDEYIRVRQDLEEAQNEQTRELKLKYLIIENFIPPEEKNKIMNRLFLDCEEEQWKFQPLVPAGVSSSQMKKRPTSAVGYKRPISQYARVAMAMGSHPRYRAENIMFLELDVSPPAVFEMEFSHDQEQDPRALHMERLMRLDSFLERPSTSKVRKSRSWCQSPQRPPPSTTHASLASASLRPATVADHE

Sequence of Centromere-associated protein E (Homo sapiens) (Q02224 whole entry, the tested form may be a part): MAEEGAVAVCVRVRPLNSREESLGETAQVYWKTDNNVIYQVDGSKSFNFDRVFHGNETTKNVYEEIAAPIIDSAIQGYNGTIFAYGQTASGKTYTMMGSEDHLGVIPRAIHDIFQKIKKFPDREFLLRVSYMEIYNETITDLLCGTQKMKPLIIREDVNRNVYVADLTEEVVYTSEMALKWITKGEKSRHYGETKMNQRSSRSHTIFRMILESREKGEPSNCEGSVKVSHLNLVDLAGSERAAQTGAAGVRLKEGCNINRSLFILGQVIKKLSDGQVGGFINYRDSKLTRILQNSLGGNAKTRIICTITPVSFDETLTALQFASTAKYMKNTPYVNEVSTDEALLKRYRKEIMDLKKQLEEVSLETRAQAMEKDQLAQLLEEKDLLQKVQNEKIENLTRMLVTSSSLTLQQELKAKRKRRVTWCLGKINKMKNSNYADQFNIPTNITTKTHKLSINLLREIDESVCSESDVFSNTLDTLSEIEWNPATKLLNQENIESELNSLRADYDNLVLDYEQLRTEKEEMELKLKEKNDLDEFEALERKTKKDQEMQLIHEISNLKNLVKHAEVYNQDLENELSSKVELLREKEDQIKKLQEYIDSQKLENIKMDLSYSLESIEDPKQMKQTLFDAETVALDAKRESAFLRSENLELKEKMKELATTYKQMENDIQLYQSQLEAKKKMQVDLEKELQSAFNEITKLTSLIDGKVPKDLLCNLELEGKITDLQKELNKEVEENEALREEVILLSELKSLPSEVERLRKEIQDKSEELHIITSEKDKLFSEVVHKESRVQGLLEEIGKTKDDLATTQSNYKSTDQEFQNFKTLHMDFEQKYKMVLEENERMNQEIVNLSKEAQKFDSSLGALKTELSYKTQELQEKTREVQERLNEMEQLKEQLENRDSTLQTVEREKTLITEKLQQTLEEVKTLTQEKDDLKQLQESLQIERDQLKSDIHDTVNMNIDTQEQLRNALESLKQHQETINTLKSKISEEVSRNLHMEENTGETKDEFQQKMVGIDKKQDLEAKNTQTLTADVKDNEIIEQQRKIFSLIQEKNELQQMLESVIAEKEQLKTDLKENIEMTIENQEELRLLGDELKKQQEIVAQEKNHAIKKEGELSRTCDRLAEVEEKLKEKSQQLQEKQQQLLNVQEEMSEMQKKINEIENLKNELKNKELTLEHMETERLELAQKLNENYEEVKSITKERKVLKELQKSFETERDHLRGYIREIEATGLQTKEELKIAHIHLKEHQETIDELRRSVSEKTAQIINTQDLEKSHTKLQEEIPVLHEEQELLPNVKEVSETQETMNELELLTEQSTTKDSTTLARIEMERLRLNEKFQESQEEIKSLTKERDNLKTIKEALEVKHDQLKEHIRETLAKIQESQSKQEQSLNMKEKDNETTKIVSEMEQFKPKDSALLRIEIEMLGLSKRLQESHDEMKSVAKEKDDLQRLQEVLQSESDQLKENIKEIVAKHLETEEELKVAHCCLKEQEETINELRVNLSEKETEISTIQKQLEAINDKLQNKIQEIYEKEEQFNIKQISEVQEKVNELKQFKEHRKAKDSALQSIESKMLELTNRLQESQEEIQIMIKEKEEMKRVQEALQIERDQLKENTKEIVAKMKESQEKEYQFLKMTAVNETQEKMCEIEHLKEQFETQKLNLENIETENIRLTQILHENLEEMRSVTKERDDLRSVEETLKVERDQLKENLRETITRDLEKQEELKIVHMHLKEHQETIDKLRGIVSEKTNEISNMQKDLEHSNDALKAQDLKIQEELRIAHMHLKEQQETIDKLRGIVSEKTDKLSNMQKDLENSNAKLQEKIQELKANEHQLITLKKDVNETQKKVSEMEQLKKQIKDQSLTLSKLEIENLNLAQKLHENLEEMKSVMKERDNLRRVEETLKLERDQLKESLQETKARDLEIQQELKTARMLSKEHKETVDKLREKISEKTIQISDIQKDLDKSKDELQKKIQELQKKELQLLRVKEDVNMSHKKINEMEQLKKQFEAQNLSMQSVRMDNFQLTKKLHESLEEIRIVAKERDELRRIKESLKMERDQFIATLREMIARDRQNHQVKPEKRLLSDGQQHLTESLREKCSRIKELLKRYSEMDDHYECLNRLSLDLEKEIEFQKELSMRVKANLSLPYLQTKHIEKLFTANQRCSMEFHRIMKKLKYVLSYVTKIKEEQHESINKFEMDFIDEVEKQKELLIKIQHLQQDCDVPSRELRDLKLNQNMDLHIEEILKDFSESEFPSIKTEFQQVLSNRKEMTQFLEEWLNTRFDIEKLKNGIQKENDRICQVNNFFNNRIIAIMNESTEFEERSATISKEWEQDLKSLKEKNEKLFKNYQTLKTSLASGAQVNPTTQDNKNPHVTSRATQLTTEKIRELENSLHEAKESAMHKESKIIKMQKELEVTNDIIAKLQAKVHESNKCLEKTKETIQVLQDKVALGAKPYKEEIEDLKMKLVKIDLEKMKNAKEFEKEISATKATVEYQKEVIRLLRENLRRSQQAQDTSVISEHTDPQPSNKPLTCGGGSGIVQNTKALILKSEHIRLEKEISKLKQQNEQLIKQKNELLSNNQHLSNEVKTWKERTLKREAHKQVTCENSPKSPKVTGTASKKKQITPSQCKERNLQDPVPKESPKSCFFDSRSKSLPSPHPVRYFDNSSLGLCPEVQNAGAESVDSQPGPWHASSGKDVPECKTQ

inhibition [1] [%] | inhibition [2] [%] | inhibition [3] [%] | SMILES
< 20 | < 20 | < 20 | CCOC(=O)C1=C(C)NC(=S)NC1c1cccc(O)c1 (stereo not drawn)
< 20 | < 20 | < 20 | COc1cccc2[nH]cc(/C(C#N)=C/c3cccnc3)c12
< 20 | < 20 | < 20 | COc1ccc2[nH]cc(/C(C#N)=C/c3cccnc3)c2c1
< 20 | < 20 | < 20 | N#C/C(=C\c1ccc2c(c1)OCO2)c1c[nH]c2ccccc12
< 20 | < 20 | < 20 | COc1ccc2c(/C(C#N)=C/c3cccnc3)c[nH]c2c1

SMILES | inhibition [1] [%] | inhibition [2] [%] | inhibition [3] [%]
N#C/C(=C\c1cccnc1)c1c[nH]c2ccc(OCc3ccccc3)cc12 | < 20 | < 20 | < 20
